Most compounds without a hit are left out; they make up all but 3.5% or so of the library.
RGS4 block = RGS4 inhibitors, primary screen, cell-based, HEK293 M3R inducible RGS4, calcium flux | Fluo-4 calcium flux; active compounds read high; triggered by carbachol at its EC20 | Regulator of G-protein signaling 4 (Homo sapiens), P49798 | B-score at 10 µM | 310,000 compounds, 0.45% hits;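 active = B-score, a plate-corrected calcium signal, over three deviations above library mean, with baseline fluorescence within five deviations of library mean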;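 also: RGS4 expression induced by doxycycline in cells with stable M3 receptor; B-score is computed from the integrated fluorescence ratio over baseline after carbachol; higher B-score means a larger calcium signal and so more RGS4 inhibition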
Target sequence (P49798 whole entry, looked up): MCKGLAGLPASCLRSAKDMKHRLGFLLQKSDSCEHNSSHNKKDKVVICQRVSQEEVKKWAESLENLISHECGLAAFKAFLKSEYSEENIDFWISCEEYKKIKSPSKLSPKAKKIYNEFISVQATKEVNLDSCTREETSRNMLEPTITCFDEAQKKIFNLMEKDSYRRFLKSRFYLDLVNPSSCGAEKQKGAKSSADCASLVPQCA
MrgX1 antag = antagonists of human MrgX1 receptor, primary screen, HEK293 cells, Fluo-4 calcium flux; 310,000 compounds, 1.3% hits; Mas-related G-protein coupled receptor member X1 (Homo sapiens), Q96LB2; B-score at 10 µM; BAM8-22 antagonism; active compounds read low;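 active = calcium-response B-score plate-corrected more than 3 library SD below zero, starting fluorescence within 5 deviations, no agonist response on first addition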;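 also: peak minus trough fluorescence over baseline after final BAM8-22 challenge near maximal dose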
Target sequence (Q96LB2 whole entry, looked up): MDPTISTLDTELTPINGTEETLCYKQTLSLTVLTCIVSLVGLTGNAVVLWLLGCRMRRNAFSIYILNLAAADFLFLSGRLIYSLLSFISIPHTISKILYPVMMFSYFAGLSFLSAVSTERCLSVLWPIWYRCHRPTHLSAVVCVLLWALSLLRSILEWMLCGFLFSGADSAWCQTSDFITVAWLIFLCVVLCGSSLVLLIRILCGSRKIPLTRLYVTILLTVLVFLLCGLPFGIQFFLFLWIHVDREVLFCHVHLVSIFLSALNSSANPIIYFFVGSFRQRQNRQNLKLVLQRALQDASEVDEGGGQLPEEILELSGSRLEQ
MrgX1 ag = agonists of human MrgX1 receptor, primary screen, HEK293 cells, Fluo-4 calcium flux; Mas-related G-protein coupled receptor member X1 (Homo sapiens), Q96LB2; Fluo-4 calcium fluorescence, agonist mode; active compounds read high; B-score at 10 µM; 310,000 compounds, 0.44% hits; AID 588627, 2011;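 active = calcium response B-score plate-corrected fluorescence ratio at least 3 library SD, with starting fluorescence B-score inside 5 SD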
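Material: MrgX1-expressing HEK293 cells / Dosing: compound as first of three additions / Incubation: overnight seeding, then 1 h dark dye loading / Signal: Fluo-4 NW calcium fluorescence / Evaluation: B-scored fluorescence response ratio / Benchmarks: positive and negative control wells on each plate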
RGS4 pot = RGS4 potentiators or activators, primary screen, cell-based, HEK293 M3R inducible RGS4, calcium flux. carbachol calcium flux Fluo4; active compounds read low. B-score at 10 µM. 310,000 compounds, 0.92% hits. AID 463111, 2010;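 active = B-score of the integrated calcium signal more than 4 SD below the library mean, with starting fluorescence not abnormally high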;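 also: negative B-score means reduced calcium response which marks RGS4 activation or potentiation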
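Assay system: Inducible-RGS4 HEK293 cells carrying M3 receptor | Schedule: Compound preincubation 20 min at room temperature before agonist | Signal: Kinetic calcium fluorescence imaging with Fluo4-AM dye, 2 µM | Read-out basis: B score from integrated fluorescence ratio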
MrgX1 PAM = positive allosteric modulators of MrgX1, primary screen, HEK293 cells, Fluo-4 calcium flux; Mas-related G-protein coupled receptor member X1 (Homo sapiens), Q96LB2; FDSS; active compounds read high; B-score at 10 µM; 310,000 compounds, 0.63% hits; AID 588675, 2011;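 active = plate-corrected calcium response at least 3 library SD above typical, normal starting fluorescence, not activating the receptor alone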;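 also: compound read alongside a low EC10 to EC30 dose of BAM8-22 agonist; peak minus trough fluorescence over baseline measured at the second addition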
A number is an active result; - = inactive; . = no result shown; ! = not confirmed by another sample.

SMILES | RGS4 block | MrgX1 antag | MrgX1 ag | RGS4 pot | MrgX1 PAM
CN[C@H]1C[C@H]2O[C@@](C)([C@H]1OC)n1c3ccccc3c3c4c(c5c6ccccc6n2c5c31)C(=O)NC4 | 4.93 | - | - | - | 10.2
COc1cc(/C=C/c2nc3ccccc3c(=O)n2-c2cccc(O)c2)ccc1O | - | - | - | - | -
O=C(c1ccc(Cl)cc1)C1CCCN(Cc2cccc3cnccc23)C1 (centres undefined) | - | - | - | -7.3 | -
Cc1ccc(C(O)(c2ccc(C)c(C)c2)C2CN3CCC2CC3)cc1C (centres undefined) | - | - | - | - | -
C=CCn1c(C)c(C=C2C(=O)NC(=O)NC2=O)c2ccccc21 | - | - | 39.2 | - | -
CC(C)(O)[C@H]1O[C@H]2CC[C@@]3(C)[C@@](O)(CC[C@H]4Cc5c([nH]c6ccccc56)[C@@]43C)C2=CC1=O | - | -4.6 | - | - | -
Cc1cc(/C=C2/C(=O)NC(=O)N(Cc3ccco3)C2=O)c(C)n1-c1ccccc1O | - | - | - | - | 9.6
Fc1ccccc1CNC1CN2CCC1CC2 (centres undefined) | - | - | - | - | -
C=C(C=O)CC1CC(O)[C@]2(C)OC3CC4OC5C[C@]6(C)O[C@]7(C)CCC8OC9C[C@]%10(C)OC%11C(C)=CC(=O)OC%11CC%10OC9C[C@@H](C)C8OC7CC6O[C@]5(C)CC5OC5C4OC3CC2O1 (some centres undefined) | - | -5.4 | - | - | -
Cc1ccc(-c2nc3ccccc3c(=O)n2-c2cc(C)ccn2)cc1 | - | - | - | - | -
O=C(Cn1ncn2c(cc3cc(F)ccc32)c1=O)N1CCC2(CC1)OCCO2 | - | - | - | - | -
Cc1cc(=O)oc2c(C)c(OCC(=O)N3C[C@H]4C[C@@H](C3)c3cccc(=O)n3C4)ccc12 | - | - | - | - | -
Nc1ccc(CCN2CCN(c3cccc(C(F)(F)F)c3)CC2)cc1 | - | - | - | - | -
COc1ccc(CN2CCCC(C(=O)c3ccc(Cl)cc3)C2)c(OC)c1 (centres undefined) | - | - | - | - | -
CCN(CC)c1ccc(N=Cc2c(O)n(Cc3ccccc3)c(=O)[nH]c2=O)cc1 | - | - | - | -7.3! | -
O=c1[nH]c(=O)n(-c2ccccc2F)c(O)c1/C=C1\C=Nc2ccccc21 | 11 | - | 47 | - | -
C#CC1(OC(=O)c2ccccc2)CC(C)N(C)CC1C (centres undefined) | - | - | - | -7 | -
CC1CCC(NCCc2ccc3c(c2)OCO3)CC1 (centres undefined) | - | - | - | -7 | -
O=S(=O)(c1ccccc1)N1CCN2CCCC2C1 (centres undefined) | - | - | - | - | -
CCOC(=O)[C@@]12C(=O)C(=O)N[C@]1(c1ccccc1)C1OCCCC12 (some centres undefined) | - | - | - | - | -
Cc1c(Br)c(=O)oc2cc(OCC(=O)N3C[C@H]4C[C@@H](C3)c3cccc(=O)n3C4)ccc12 | - | - | - | -7.5 | -
CCCCCSc1cc(OC)c(CCN(C)C)cc1OC | - | - | - | -7.71 | -
CCOP(=O)(OCC)c1cccc(OP(=O)(c2cccc([N+](=O)[O-])c2)c2cccc([N+](=O)[O-])c2)c1 | - | - | - | - | -
Nc1ccc2ccc3cccc[n+]3c2c1 | - | - | - | -7.6 | -
CCN1C(=O)NC(=O)/C(=C\c2cn(CC(=O)N3CCCC3)c3ccccc23)C1=O | - | - | - | - | -
SMILES | RGS4 block | MrgX1 antag | MrgX1 ag | RGS4 pot | MrgX1 PAM
CN(C)C1(CNC(=O)c2cc(S(=O)(=O)N3CCOCC3)c(Cl)cc2Cl)CCCCC1 | - | - | - | - | -
CC(C)(C)C(=O)OC[N+](C)(C)CCOC(=O)C(O)(c1ccccc1)C1CCCC1 (centres undefined) | - | - | - | -7.52 | -
S=C=Nc1cccc(C2(N3CCCCC3)CCCCC2)c1 | . | - | - | . | -
O=[N+]([O-])c1ccc(N2CCCNCC2)c2ncccc12 | - | - | - | -8.07 | -
CN(C)c1ccc(P(=S)(N(C)C)N(C)C)cc1 | - | - | - | - | -
CC1(C)CC[C@]2(C)CC[C@]3(C)C4C[C@@H]5OO[C@@]6(O5)C(CCCC6(C)C)[C@]4(C)CC[C@@]3(C)C2C1 (some centres undefined) | . | - | - | . | -
CN(C)C=C1C(=O)N(C2CCCCC2)C(=O)N(C2CCCCC2)C1=O | - | - | 52 | - | -
C=CCN1C(=O)/C(=C/c2cc(C)n(-c3ccccn3)c2C)C(=O)NC1=S | - | -5.17 | - | - | -
CCN(CC)S(=O)(=O)c1ccc(C(=O)NC2CN3CCC2CC3)cc1 (centres undefined) | - | - | - | - | -
Fc1ccc(C(OCCN2CCCC2)c2ccc(Br)cc2)cc1 (centres undefined) | - | - | - | -9.8 | -
CCCCCCN1CCN(c2ccc(Cl)cc2)CC1 | - | - | - | - | -
C[C@]12CCC(=O)C=C1CC[C@@H]1[C@@H]2C(=O)C[C@]2(C)C(=O)CC[C@@H]12 | - | - | - | - | -
CCOP(=S)(OCC)c1ccc(N(C)C)cc1 | - | - | - | - | 10.2
C[N+]1(C)C2CCC1CC(OC(=O)C(CO)c1ccccc1)C2 (centres undefined) | - | - | - | -8.6 | -
Cc1ccc(S(=O)(=O)N(c2cc(Cl)c(O)c(Cl)c2)P(=O)(OC(C)C)OC(C)C)cc1 | - | - | - | - | -
CN1C2CCC1CC(=NO)C2 | - | -5.28 | - | - | -
O=C(c1ccc(Cl)cc1)C1CCCN(Cc2ccc3ncccc3c2)C1 (centres undefined) | - | - | - | -7.3 | -
C=CCn1c(O)c(/C=N/N2CCCCC2)c(=O)[nH]c1=O | - | - | - | - | -
Cn1cccc1/C=C1/C(=O)NC(=O)N(Cc2ccccc2)C1=O | - | - | - | - | -
C[N+]1(CCC(C(N)=O)(c2ccccc2)c2ccccc2)CCCCC1 | - | - | - | -7 | -
COC(=O)C(O)(c1ccc2c(c1)CCCN2)C(F)(F)F (centres undefined) | - | - | - | - | -
CN1CCc2nc(SCC(=O)OC(C)(C)C)c(C#N)cc2C1 | - | - | - | - | -
COc1ccc(C2(C#N)CCN(C)CC2)cc1 | - | - | - | - | -

Source: PubChem
